Results collected from several papers.
Lines come from different studies, so protocols differ.
Technique: competition with immobilised ligand
RPS6KA6 C-terminal kinase domain: Ribosomal protein S6 kinase alpha-6, C-terminal kinase domain (RPS6KA6, Homo sapiens, UniProt Q9UK32)
RPS6KA6 N-terminal kinase domain: Ribosomal protein S6 kinase alpha-6, N-terminal kinase domain (RPS6KA6, Homo sapiens, UniProt Q9UK32)

`CC1CCCN1c1nccc(-c2cnn3ncccc23)n1` (centres unmarked) gave a remaining binding of 100% (RPS6KA6 C-terminal kinase domain; binding; 1 µM).
`Cc1nccc(COC(=O)N2C[C@@H]3[C@@H](CNC(=O)c4ccc5[nH]nnc5c4)[C@@H]3C2)n1` has a remaining binding of 100% (RPS6KA6 N-terminal kinase domain; cell-free assay; 1 µM).
`F[C@@H]1CCN(c2nccc(-c3cnn4ncccc34)n2)C1` gave a remaining binding of 92% (RPS6KA6 C-terminal kinase domain; binding; 1 µM).
With `O=C(c1ccc(Nc2ncc(Cl)c(-c3cc4ccccc4s3)n2)cc1)N1CCC(N2CCCC2)CC1` the remaining binding was 89% (RPS6KA6 C-terminal kinase domain; binding; 1 µM).
The remaining binding of `O=C(NS(=O)(=O)c1ccc(NCC2CCOCC2)c([N+](=O)[O-])c1)c1ccc(N2CCN(Cc3ccc(C(F)(F)F)cc3-c3ccc(Cl)cc3)CC2)cc1Oc1cnc2[nH]ccc2c1` is reported as 100% (RPS6KA6 C-terminal kinase domain; cell-free assay; 1 µM).
For `COc1cnc(Nc2cccc(S(N)(=O)=O)c2)nc1N1CCN(c2ccccc2)C(=O)C1`, the remaining binding was 92% (RPS6KA6 C-terminal kinase domain; binding; 1 µM).
`O=C(NCCCN1CCOCC1)c1ccc(Nc2ncc(Cl)c(-c3ccc(Cl)s3)n2)cc1` gave a remaining binding of 72% (RPS6KA6 N-terminal kinase domain; binding; 1 µM).
`CCCCN(CCCC)C(=O)CN1C[C@@H](c2cc(OC)c3c(c2)OCO3)[C@H](C(=O)O)[C@H]1CC(C)(C)CCC` has a remaining binding of 96.6% (RPS6KA6 N-terminal kinase domain; cell-free assay; 1 µM).
The remaining binding of `O=C(NCC1CCOCC1)c1n[nH]cc1NC(=O)c1c(F)cccc1F` is reported as 41% (RPS6KA6 N-terminal kinase domain; binding; 1 µM).
`O=C(N[C@H]1CCCCC/C=C\C2C[C@@]2(C(=O)O)NC(=O)[C@@H]2C[C@@H](Oc3ccncc3)CN2C1=O)OC1CCCC1` (some centres unmarked) gave a remaining binding of 60% (RPS6KA6 N-terminal kinase domain; binding; 1 µM).
The remaining binding of `Cc1cnn2ncc(-c3ccnc(N(C)C)n3)c2c1` is reported as 82% (RPS6KA6 N-terminal kinase domain; binding; 1 µM).
With `COc1cc(-c2cn(C3CCc4ccccc4N(CC(F)(F)F)C3=O)nn2)ccc1-n1ccc(C)n1` (centres unmarked) the remaining binding was 81% (RPS6KA6 N-terminal kinase domain; cell-free assay; 1 µM).
With `C[C@@H]1CCN(c2nccc(-c3cnn4ncccc34)n2)C1` the remaining binding was 71% (RPS6KA6 N-terminal kinase domain; binding; 1 µM).
The remaining binding of `COc1cnc(Nc2cccc(S(N)(=O)=O)c2)nc1N1CCN(c2ccccc2)CC1` is reported as 73% (RPS6KA6 N-terminal kinase domain; binding; 1 µM).
The remaining binding of `c1cncc(-c2cccc(Nc3nccc(NC4CCCCC4)n3)c2)c1` is reported as 50% (RPS6KA6 N-terminal kinase domain; binding; 10 µM).
For `N[C@@H]1CCN(c2nccc(-c3cnn4ncccc34)n2)C1`, the remaining binding was 100% (RPS6KA6 N-terminal kinase domain; binding; 1 µM).
For `FC(F)(F)Oc1cccc(-c2cnc3ccc(-c4ccncc4)nn23)c1`, the remaining binding was 34% (RPS6KA6 C-terminal kinase domain; binding; 5 µM).
The remaining binding of `O=C(NCCCN1CCOCC1)c1ccc(Nc2nccc(-c3cc4ccccc4s3)n2)cc1` is reported as 35% (RPS6KA6 C-terminal kinase domain; binding; 1 µM).
`CN(C)c1ncc(F)c(-c2cnn3ncccc23)n1` gave a remaining binding of 98% (RPS6KA6 C-terminal kinase domain; binding; 1 µM).
`CN(C)C(=O)Cn1cc(-c2nc(C3(c4ccc(-c5cnc(N)nc5)cc4)CC3)no2)cn1` has a remaining binding of 83% (RPS6KA6 N-terminal kinase domain; cell-free assay; 1 µM).
